From ChEMBL document CHEMBL5325511, “Discovery of N-(4-(Aminomethyl)phenyl)-5-methylpyrimidin-2-amine Derivatives as Potent and Selective JAK2 Inhibitors” (ACS Med Chem Lett, 2023)
Calls of active or inactive are those of the source. The rule behind the calls is not given here.

Tests used:
[1] = target: T1, Tyrosine-protein kinase JAK3 (Homo sapiens, UniProt P52333); assay: Inhibition of JAK3 (unknown origin) in presence of Mg/ATP mixture by [gamma p33]-ATP based radiometric assay
T1 sequence (P52333 whole entry): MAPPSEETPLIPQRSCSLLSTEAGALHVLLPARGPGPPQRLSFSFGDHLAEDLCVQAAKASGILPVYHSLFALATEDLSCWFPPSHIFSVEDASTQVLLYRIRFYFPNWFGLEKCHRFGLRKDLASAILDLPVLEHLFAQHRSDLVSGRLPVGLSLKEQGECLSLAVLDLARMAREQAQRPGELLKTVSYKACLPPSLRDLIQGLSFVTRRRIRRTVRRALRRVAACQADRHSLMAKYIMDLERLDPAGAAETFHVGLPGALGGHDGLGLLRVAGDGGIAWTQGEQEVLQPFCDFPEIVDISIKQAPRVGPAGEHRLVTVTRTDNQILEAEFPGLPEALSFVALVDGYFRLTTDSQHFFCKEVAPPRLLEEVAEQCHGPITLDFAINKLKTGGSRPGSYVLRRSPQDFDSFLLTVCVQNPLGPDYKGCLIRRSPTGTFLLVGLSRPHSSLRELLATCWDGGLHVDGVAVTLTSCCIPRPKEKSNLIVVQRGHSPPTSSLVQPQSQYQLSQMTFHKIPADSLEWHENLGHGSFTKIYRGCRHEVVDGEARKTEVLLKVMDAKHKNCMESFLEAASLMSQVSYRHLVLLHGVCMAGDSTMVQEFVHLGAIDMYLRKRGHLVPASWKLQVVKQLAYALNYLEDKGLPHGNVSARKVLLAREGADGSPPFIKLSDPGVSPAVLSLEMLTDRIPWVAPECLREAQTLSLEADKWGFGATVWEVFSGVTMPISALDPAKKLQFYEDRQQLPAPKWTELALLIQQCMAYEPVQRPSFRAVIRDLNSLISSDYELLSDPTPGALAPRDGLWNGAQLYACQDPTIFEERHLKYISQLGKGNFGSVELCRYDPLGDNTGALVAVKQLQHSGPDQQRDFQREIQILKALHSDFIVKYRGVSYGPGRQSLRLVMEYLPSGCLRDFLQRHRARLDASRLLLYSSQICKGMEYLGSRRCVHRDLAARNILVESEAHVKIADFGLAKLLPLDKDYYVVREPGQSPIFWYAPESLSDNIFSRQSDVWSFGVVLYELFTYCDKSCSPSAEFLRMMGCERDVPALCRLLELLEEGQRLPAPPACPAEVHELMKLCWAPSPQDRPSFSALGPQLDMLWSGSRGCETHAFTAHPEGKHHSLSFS

[2] = Tmax in Sprague-Dawley rat at 5 mg/kg, po measured upto 24 hrs by LC-MS/MS analysis; format: ADME, organism-based; details: in vivo, po, 5 mg/kg, 24 h
Summary of the method: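 Sprague–Dawley rats, n = 5 per group, dosed at 5 mg/kg as a solution in 2% ethanol and 1% Tween 80, pH 5.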

BaF3 [3] = assay: Inhibition of JAK2/STAT signaling pathway in mouse BaF3 cells harbouring JAK2 V617F mutant assessed as reduction in STAT5 phosphorylation by Western blot analysis; format: cell-based; details: dose 10-1000 nM
Summary of the method: (§1)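 Ba/F3 JAK2V617F cells treated with compound at increasing concentrations. Phosphorylation levels of JAK2, STAT3, STAT5 and AKT assessed by Western blot.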

[4] = Half life in Sprague-Dawley rat at 5 mg/kg, po measured upto 24 hrs by LC-MS/MS analysis; format: ADME, organism-based; details: in vivo, po, 5 mg/kg, 24 h
Summary of the method: (§2)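 Sprague–Dawley rats, n = 5, dosed at 5 mg/kg as a solution in 2% ethanol and 1% Tween 80, pH 5.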

[5] = target: T2, Receptor-type tyrosine-protein kinase FLT3 (Homo sapiens, UniProt P36888); assay: Inhibition of FLT3 in human MOLM-13 cells; format: cell-based
T2 sequence (P36888 whole entry): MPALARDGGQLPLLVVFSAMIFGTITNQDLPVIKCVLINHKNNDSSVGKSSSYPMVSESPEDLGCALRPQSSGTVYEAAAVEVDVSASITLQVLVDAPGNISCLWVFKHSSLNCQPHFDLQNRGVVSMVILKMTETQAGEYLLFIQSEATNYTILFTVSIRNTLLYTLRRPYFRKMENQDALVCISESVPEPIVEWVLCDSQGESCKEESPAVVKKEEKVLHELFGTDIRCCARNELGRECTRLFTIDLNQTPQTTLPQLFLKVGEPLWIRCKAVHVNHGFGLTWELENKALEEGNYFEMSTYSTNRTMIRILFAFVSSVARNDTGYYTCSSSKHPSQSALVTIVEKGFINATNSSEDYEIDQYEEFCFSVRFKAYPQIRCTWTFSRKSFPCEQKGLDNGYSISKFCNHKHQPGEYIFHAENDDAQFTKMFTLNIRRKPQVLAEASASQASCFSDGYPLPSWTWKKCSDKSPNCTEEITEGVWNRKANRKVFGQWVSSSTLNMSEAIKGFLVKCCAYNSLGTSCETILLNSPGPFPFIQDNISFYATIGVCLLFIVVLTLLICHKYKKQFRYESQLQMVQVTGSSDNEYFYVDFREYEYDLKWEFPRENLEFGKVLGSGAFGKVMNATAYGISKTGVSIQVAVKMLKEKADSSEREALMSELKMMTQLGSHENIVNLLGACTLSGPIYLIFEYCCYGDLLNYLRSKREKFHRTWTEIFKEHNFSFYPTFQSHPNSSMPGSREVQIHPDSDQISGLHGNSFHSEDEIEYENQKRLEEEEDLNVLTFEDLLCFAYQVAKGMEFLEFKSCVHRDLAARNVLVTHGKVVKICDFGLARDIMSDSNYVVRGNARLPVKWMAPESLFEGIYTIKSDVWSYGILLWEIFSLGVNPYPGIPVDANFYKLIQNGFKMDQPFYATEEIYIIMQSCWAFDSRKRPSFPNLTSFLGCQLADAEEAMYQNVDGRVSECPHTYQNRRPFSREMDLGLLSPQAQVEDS
Summary of the method: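 Cell proliferation assay. IC50 is the concentration that inhibits proliferation by 50%, taken from dose–response curves. Mean ± SEM of at least three independent experiments.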

[6] = target: Tyrosine-protein kinase Lck (Homo sapiens) (UniProt P06239); assay: Inhibition of LCK (unknown origin)
Chain of Tyrosine-protein kinase Lck (Homo sapiens) (P06239 2-509 limits assumed): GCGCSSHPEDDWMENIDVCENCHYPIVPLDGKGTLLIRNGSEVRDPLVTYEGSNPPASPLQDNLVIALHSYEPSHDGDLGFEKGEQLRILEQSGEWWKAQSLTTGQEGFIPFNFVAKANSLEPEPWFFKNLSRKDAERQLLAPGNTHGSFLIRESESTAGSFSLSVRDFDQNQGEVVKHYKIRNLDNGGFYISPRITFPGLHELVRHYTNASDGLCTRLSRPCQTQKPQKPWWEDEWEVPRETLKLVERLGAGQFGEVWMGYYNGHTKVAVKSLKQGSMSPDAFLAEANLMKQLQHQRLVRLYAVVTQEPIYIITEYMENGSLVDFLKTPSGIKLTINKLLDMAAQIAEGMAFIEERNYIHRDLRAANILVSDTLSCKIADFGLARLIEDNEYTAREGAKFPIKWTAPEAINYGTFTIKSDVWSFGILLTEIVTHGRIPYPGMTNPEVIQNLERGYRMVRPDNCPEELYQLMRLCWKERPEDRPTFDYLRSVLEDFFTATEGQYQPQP
Summary of the method: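 Kinase panel profiling (KinaseProfile, run by an outside contractor). The inhibitor was tested at 1 μM in duplicate against DMSO control. The value is % control, the percentage of kinase activity remaining.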

[7] = Cmax in Sprague-Dawley rat at 5 mg/kg, po measured upto 24 hrs by LC-MS/MS analysis; format: ADME, organism-based; design: dose 5 mg/kg, time < 24 hrs, route po; details: in vivo, 24 h; summary of the method: as §2
[8] = target: Tyrosine-protein kinase JAK2 (Homo sapiens, UniProt O60674); assay: Inhibition of JAK2 (unknown origin) in presence of Mg/ATP mixture by [gamma p33]-ATP based radiometric assay
Chain of Tyrosine-protein kinase JAK2 (O60674 whole entry): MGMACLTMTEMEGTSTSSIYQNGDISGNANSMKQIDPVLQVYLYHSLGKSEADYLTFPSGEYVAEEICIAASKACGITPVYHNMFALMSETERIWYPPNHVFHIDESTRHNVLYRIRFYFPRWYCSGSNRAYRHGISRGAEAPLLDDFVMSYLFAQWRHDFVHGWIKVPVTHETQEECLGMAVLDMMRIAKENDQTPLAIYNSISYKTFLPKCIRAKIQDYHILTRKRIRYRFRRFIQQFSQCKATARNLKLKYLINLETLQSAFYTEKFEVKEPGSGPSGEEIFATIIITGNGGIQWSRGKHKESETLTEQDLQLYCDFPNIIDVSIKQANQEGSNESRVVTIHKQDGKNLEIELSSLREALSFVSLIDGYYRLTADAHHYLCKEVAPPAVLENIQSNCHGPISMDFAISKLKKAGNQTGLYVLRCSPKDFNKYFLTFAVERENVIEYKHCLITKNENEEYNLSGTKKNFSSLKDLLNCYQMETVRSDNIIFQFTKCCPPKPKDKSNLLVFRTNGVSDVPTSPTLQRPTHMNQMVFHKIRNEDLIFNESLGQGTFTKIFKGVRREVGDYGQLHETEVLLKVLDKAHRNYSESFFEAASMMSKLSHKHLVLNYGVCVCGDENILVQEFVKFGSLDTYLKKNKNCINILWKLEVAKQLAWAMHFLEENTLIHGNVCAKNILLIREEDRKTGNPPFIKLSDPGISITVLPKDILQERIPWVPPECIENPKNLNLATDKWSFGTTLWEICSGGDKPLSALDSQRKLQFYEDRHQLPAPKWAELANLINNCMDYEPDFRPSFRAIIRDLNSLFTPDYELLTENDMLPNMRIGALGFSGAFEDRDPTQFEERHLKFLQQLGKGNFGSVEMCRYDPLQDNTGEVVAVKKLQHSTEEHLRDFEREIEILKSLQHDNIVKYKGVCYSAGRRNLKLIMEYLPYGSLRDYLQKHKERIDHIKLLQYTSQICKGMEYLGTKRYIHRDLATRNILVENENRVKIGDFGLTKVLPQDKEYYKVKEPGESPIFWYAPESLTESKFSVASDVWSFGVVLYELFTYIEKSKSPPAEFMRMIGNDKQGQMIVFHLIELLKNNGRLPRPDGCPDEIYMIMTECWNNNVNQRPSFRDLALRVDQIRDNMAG
Summary of the method: (§3)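 IC50 values determined by Eurofins Discovery.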

BaF3 [9] = assay: Inhibition of JAK2/STAT signaling pathway in mouse BaF3 cells harbouring JAK2 V617F mutant assessed as reduction in JAK2 phosphorylation by Western blot analysis; format: cell-based; details: dose 10-1000 nM; summary of the method: as §1
[10] = target: Tyrosine-protein kinase JAK1 (Homo sapiens, UniProt P23458); assay: Inhibition of JAK1 (unknown origin) in presence of Mg/ATP mixture by [gamma p33]-ATP based radiometric assay; summary of the method: as §3
Chain of Tyrosine-protein kinase JAK1 (P23458 whole entry): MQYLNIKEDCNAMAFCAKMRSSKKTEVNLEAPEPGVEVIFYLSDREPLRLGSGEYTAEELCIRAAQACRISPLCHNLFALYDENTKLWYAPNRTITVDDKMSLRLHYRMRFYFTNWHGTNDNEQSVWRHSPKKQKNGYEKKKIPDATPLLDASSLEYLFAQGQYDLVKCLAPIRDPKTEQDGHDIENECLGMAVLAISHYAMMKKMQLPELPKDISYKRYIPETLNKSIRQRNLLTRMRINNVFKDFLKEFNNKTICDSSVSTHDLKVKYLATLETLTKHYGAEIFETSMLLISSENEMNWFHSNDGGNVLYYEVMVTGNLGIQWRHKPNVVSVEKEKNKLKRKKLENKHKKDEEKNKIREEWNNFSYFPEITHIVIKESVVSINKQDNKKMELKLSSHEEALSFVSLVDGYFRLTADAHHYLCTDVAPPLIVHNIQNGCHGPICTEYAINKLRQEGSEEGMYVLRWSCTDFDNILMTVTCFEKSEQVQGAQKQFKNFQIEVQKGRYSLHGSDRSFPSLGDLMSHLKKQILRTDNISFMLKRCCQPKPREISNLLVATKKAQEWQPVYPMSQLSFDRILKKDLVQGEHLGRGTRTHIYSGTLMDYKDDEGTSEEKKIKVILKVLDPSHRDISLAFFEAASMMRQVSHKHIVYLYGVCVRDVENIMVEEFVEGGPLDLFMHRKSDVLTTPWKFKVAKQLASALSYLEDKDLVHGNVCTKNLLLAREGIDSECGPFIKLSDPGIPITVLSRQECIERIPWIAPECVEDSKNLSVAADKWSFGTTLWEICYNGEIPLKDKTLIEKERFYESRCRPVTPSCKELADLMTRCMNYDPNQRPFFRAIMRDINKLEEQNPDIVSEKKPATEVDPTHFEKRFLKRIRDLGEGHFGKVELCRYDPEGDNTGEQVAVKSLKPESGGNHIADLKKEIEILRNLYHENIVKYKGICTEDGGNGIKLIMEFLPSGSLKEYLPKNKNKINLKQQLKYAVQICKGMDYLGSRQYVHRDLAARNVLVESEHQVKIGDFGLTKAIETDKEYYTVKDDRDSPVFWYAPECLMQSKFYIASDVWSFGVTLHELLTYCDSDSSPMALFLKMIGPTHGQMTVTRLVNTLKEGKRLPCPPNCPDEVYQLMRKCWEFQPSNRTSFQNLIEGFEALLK

IC50 [1]: 273 nM
Tmax [2]: 1.4 h
t1/2 [4]: 5.2 h
IC50 [5]: 583 nM
inhibition [6]: Active
Cmax [7]: 121.4 ng/mL
IC50 [8]: 5 nM
IC50 [10]: 193 nM
Structure (SMILES): C=CS(=O)(=O)NCc1ccc(Nc2ncc(C)c(-c3cnn(C(C)C)c3)n2)cc1
inhibition (BaF3 [3]): Dose-Dependent Effect
inhibition (BaF3 [9]): Dose-Dependent Effect
